Assay results collected from several papers.
Protocols differ between the studies behind these lines.
Matrix: plasma

| SMILES | test system | conditions | half-life |
| --- | --- | --- | --- |
| CN1CCN(Cc2ccc(NC(=O)c3cncc(C#Cc4cnc(N)c5ncccc45)c3)cc2C(F)(F)F)CC1 | rat | intravenous, 2 mg/kg | 3.4 h |
| [2H]C([2H])([2H])n1cc2cc(Nc3nc(=O)n(Cc4ncn(C)n4)c(=O)n3Cc3cc(F)c(F)cc3F)c(Cl)cc2n1 | male Sprague-Dawley rat | intravenous, 5 mg/kg | 3.68 h |
| CCCCCn1cc(C(=O)Nc2cccc3ccccc23)c2ccccc21 | male Long-Evans rat | intraperitoneal, 3 mg/kg | 11.6 h |
| CCCC[C@@H]1NC(=O)[C@H](Cc2ccc(O)cc2)NC(=O)[C@@H]2CCCN2C(=O)[C@H](CC(=O)O)NC(=O)[C@H](C)NC(=O)[C@H](Cc2ccccc2)NC(=O)[C@@H]2CSCCC(=O)N3CN(CN(C3)C(=O)CCSC[C@H](NC(C)=O)C(=O)N[C@@H](CC(C)(C)C)C(=O)N[C@@H](CCC(=O)O)C(=O)N[C@@H](CCC(=O)O)C(=O)N[C@H](CCCCNC(=O)CCc3cn(CCOCCOCCOCCOCCOCCC(=O)N[C@H]4CSCCC(=O)N5CN6CN(C5)C(=O)CCSC[C@H](NC(=O)[C@@H](CC(=O)O)NC(=O)[C@H](Cc5cccc7ccccc57)NC(=O)[C@@H]5CCCN5C4=O)C(=O)N[C@@H](CCSC)C(=O)N[C@@H](CCCCNC(=N)N)C(=O)N[C@@H](CC(=O)O)C(=O)N[C@@H](Cc4c[nH]c5ccccc45)C(=O)N[C@@H](CO)C(=O)N[C@@H]([C@@H](C)O)C(=O)N4CCC[C@H]4C(=O)N4C[C@H](O)C[C@H]4C(=O)N[C@@H](Cc4c[nH]c5ccccc45)C(=O)N[C@H](C(N)=O)CSCCC6=O)nn3)C(=O)N3CCC[C@H]3C(=O)N[C@@H](Cc3ccc(O)cc3)C(=O)N2)C(=O)CCSC[C@@H](C(N)=O)NC1=O | rat | intravenous, 2 mg/kg | 1.7 h |
| [2H]C([2H])(c1cc(F)c(F)cc1F)n1c(=O)n(Cc2ncn(C)n2)c(=O)[nH]/c1=N\c1cc2cn(C)nc2cc1Cl | male Sprague-Dawley rat | intravenous, 5 mg/kg | 3.37 h |
| O=C([O-])C(=O)[O-].[NH-][C@@H]1CCCC[C@H]1[NH-].[Pt+4] (relative stereo) | rat | intravenous, 5 mg/kg | 3.1 h |
| COC(=O)C(NC(=O)c1cn(CCCCCF)c2ccccc12)C(C)(C)C (stereo not drawn) | male Sprague-Dawley rat | subcutaneous, 50 µg/kg | 6.89 h |
| Cn1cnc(Cn2c(=O)[nH]/c(=N\c3cc4cn(C)nc4cc3Cl)n(Cc3cc(F)c(F)cc3F)c2=O)n1 | male Sprague-Dawley rat | intravenous, 5 mg/kg | 3.29 h |
| O=C(Nc1cccnn1)N1CCN([C@@H]2CCOc3cc(C(F)(F)F)ccc32)CC1 | male Sprague-Dawley rat | oral, 0.3 mg/kg | 3.3 h |
| Cl.Cl.O=C(CCN1CCCCC1)c1ccc(-c2ccc(C(=O)CCN3CCCCC3)cc2)cc1 | Sprague-Dawley rat | oral, 50 mg/kg | 7.54 h |
| Cc1ncc(C)n2nc(/C=C/c3nc(N4CCCC4)cc(N4CCOCC4)n3)nc12 | male Sprague-Dawley rat | oral, 0.3 mg/kg | 6 h |
| CCCC[C@@H]1NC(=O)[C@H](Cc2ccc(O)cc2)NC(=O)[C@@H]2CCCN2C(=O)[C@H](CC(=O)O)NC(=O)[C@H](C)NC(=O)[C@H](Cc2ccccc2)NC(=O)[C@@H]2CSCCC(=O)N3CN(CN(C3)C(=O)CCSC[C@H](NC(C)=O)C(=O)N[C@@H](CC(C)(C)C)C(=O)N[C@@H](CCC(=O)O)C(=O)N[C@@H](CCC(=O)O)C(=O)N[C@H](CCCCNC(=O)CCc3cn(CCOCCOCCOCCN(CCOCCOCCOCCC(=O)N[C@H]4CSCCC(=O)N5CN6CN(C5)C(=O)CCSC[C@H](NC(=O)[C@@H](CC(=O)O)NC(=O)[C@H](Cc5cccc7ccccc57)NC(=O)[C@@H]5CCCN5C4=O)C(=O)N[C@@H](CCSC)C(=O)N[C@@H](CCCCNC(=N)N)C(=O)N[C@@H](CC(=O)O)C(=O)N[C@@H](Cc4c[nH]c5ccccc45)C(=O)N[C@@H](CO)C(=O)N[C@@H]([C@@H](C)O)C(=O)N4CCC[C@H]4C(=O)N4C[C@H](O)C[C@H]4C(=O)N[C@@H](Cc4c[nH]c5ccccc45)C(=O)N[C@H](C(N)=O)CSCCC6=O)CCOCCOCCOCCn4cc(CCC(=O)NCCCC[C@H]5NC(=O)[C@H](CCC(=O)O)NC(=O)[C@H](CCC(=O)O)NC(=O)[C@H](CC(C)(C)C)NC(=O)[C@@H](NC(C)=O)CSCCC(=O)N6CN7CN(C6)C(=O)CCSC[C@H](NC(=O)[C@H](Cc6ccc(O)cc6)NC(=O)[C@@H]6CCCN6C5=O)C(=O)N[C@@H](Cc5ccccc5)C(=O)N[C@@H](C)C(=O)N[C@@H](CC(=O)O)C(=O)N5CCC[C@H]5C(=O)N[C@@H](Cc5ccc(O)cc5)C(=O)N[C@@H](CCCC)C(=O)N[C@H](C(N)=O)CSCCC7=O)nn4)nn3)C(=O)N3CCC[C@H]3C(=O)N[C@@H](Cc3ccc(O)cc3)C(=O)N2)C(=O)CCSC[C@@H](C(N)=O)NC1=O | rat | intravenous, 2 mg/kg | 2.1 h |
| N=c1c2c(-c3ccccc3)c(-c3ccccc3)n(Cc3ccccc3)c2ncn1[C@H]1CC[C@H](O)CC1 | male Sprague-Dawley rat | intravenous, 2 mg/kg, single dose | 8.9 h |
| CSCC[C@H](NC(=O)COCCOCCNC(=O)COCCOCCNC(=O)CC[C@H](NC(=O)CCCCCCCCCCCCCCCCC(=O)O)C(=O)O)C(=O)N[C@H]1CSSC[C@@H](C(=O)NCC(=O)N[C@@H](CO)C(=O)NCC(=O)N[C@@H](CO)C(=O)N[C@@H](CC(=O)O)C(=O)N[C@@H](Cc2ccc(O)cc2)C(=O)N[C@@H](CCCCN)C(=O)N[C@@H](CC(=O)O)C(=O)N[C@@H](CC(=O)O)C(=O)N[C@@H](CC(=O)O)C(=O)N[C@@H](CC(=O)O)C(=O)N[C@@H](CCCCN)C(N)=O)NC(=O)[C@H](Cc2ccccc2)NC(=O)[C@@H]2CCCN2C(=O)[C@H](Cc2c[nH]c3ccccc23)NC(=O)[C@H](CC(C)C)NC(=O)[C@H](CCSC)NC(=O)[C@H](Cc2c[nH]cn2)NC(=O)[C@H](Cc2ccccc2)NC(=O)[C@H](Cc2c[nH]cn2)NC(=O)[C@H]([C@@H](C)O)NC(=O)[C@H](Cc2ccccc2)NC1=O | male Sprague-Dawley rat | intravenous | 10.7 h |
| CCN1CC2(CCN(CCc3cc(F)ccc3F)CC2)O[C@H](C)C1=O | Wistar rat | intraperitoneal, 3 mg/kg, single dose | 0.333 h |
